An excerpt weighted towards active compounds, which were near 2.6% of everything screened.
Apaf-1 inh: inhibitors of human Apaf-1 apoptosome, primary screen, biochemical, DEVD-Rh110 fluorescence, uHTS. Apoptotic protease-activating factor 1 (Homo sapiens), O14727. reconstituted apoptosome caspase-3 activity. inhibition, % at 20 µM. actives 0.71% (n = 330,000); active means inhibition of at least 40% at 20 µM;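 further: plate controls were DMSO wells for no effect and DEVD-CHO caspase inhibitor wells for full effect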
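System: Apoptosome proteins | Medium: Hepes pH 7.5 with detergent and BSA | Also added: Cytochrome c trigger plus (Z-DEVD)2-Rh110 caspase-3 substrate | Incubation: 30 min compound preincubation, 50 min activation, room temperature | Detection: Rhodamine 110 fluorescence at Ex 480/Em 540 nm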
PRMT1 inh: PRMT1 methyltransferase inhibitors, primary screen, biochemical, fluorescence polarization. inhibition, % at 2.79 µM. actives 1.3% (n = 370,000). Protein arginine N-methyltransferase 1 (Homo sapiens), Q99873. AID 652257, 2013. recombinant PRMT1, activity-based probe fluorescence polarization;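 active means inhibition above about 21% made by adding two undisclosed values, limit read from the data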
PAD4 FP inh: human PAD4 inhibitors, primary screen, biochemical, fluorescence polarization, 1536-well format | AID 485272, 2010 | recombinant PAD4, RCA probe fluorescence polarization | actives 0.41% (n = 330,000) | inhibition, % at 6.36 µM | Protein-arginine deiminase type-4 (Homo sapiens), Q9UM07;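 active means percent inhibition above a cutoff equal to the mean of all tested compounds plus 3 SD, cut at about 15% in these data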;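 further: 0% = PAD4 with RCA probe and DMSO and 100% = probe without PAD4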
Target sequence (Q9UM07 whole entry, looked up): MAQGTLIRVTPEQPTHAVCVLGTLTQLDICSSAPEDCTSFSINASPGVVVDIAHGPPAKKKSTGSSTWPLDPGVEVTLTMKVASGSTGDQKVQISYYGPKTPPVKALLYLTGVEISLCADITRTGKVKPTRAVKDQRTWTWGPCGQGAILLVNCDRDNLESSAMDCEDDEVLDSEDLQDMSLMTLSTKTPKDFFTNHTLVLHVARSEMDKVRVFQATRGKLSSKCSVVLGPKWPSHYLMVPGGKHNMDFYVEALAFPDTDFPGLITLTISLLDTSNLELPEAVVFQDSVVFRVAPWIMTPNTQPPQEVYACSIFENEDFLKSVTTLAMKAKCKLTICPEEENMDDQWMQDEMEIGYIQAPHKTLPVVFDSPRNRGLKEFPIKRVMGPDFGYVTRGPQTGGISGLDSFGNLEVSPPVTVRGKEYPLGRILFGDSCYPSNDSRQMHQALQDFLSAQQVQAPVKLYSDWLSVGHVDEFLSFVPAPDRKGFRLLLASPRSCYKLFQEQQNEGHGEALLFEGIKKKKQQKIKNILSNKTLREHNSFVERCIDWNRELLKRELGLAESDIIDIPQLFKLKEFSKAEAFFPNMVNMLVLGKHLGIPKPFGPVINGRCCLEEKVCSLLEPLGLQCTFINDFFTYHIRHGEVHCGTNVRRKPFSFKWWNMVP
GSTO1 counter: inhibitors of recombinant GSTO1, primary screen, counter-screen for RBBP9 inhibitor project, biochemical, fluorescence polarization. activity-based probe fluorescence polarization. inhibition, % at 5.96 µM. actives 1.1% (n = 300,000);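 active means inhibition above the campaign mean inhibition plus 3 SD, cut at about 35% in these data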;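 further: 0% = GSTO1-1 with DMSO and 100% = wells lacking GSTO1-1 enzyme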
TDP2 inh: human TDP2 enzyme inhibitors, primary screen, biochemical, epi absorbance, recombinant enzyme | actives 0.34% (n = 370,000) | T5PNP hydrolysis, p-nitrophenol absorbance 415 nm | inhibition, % at 12.8 µM | Tyrosyl-DNA phosphodiesterase 2 (Homo sapiens), O95551;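 active means inhibition above the mean of all tested compounds plus 3 SD, set per campaign, cut at about 25% in these data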;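 further: 0% = DMSO with enzyme and 100% = buffer with substrate but no TDP2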
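System – recombinant human TDP2 · Quantity – TDP2 enzyme at 120 nM final · Doses – single concentration, 12.8 µM nominal, with 1% DMSO · Incubation – 2 h at 37 °C · Measured by – epi absorbance of p-nitrophenol freed from T5PNP by hydrolysis · Read-out – % inhibition relative to enzyme-containing and enzyme-free wells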
Numbers without * were called inactive; · = not tested or not shown.

SMILES | Apaf-1 inh | PRMT1 inh | PAD4 FP inh | GSTO1 counter | TDP2 inh
O=C(N/N=C/c1c(O)ccc2ccccc12)c1ccc[n+](CCO)c1 | 15 | 1 | 2 | 44* | -1
CC(C)Cc1nnc(NC(=O)CSc2nc(O)c(-c3ccccc3)c(=O)[nH]2)s1 | 13 | -3 | 8 | 71* | 9
CC(C)CCNC(=O)C12CN(Cc3ccccc3)CC1C(c1ccc([N+](=O)[O-])cc1)=NO2 (stereo unspecified) | 11 | 22* | -5 | 7 | -4
FC(F)(F)Oc1ccc(Cn2ccc3ccc(-c4ccc5ccn(Cc6ccccc6)c5c4)cc32)cc1 | · | 7 | · | · | 1
CC1=C(C#N)c2nc(N)c(C#N)c(C)c2/C1=C\c1ccc(-c2ccccc2C(=O)O)o1 | · | 15 | · | · | 6
O=C(O)CC/C(=N/NC(=O)CNC(=O)Cc1ccccc1)c1ccccc1 | -11 | -2 | 0 | 11 | -5
CCN1C(N(C)CCc2c[nH]c3ccccc23)=N[C@@H](c2cccc(C(F)(F)F)c2)C(C(=O)OC)=C1C | 55* | · | 0 | · | ·
CC(C)c1ccc(NC(=S)Nc2cccc3ccccc23)cc1 | 84* | 0 | -2 | -1 | 8
CC(Cc1ccccc1)C(=O)Nc1ccc(Br)cc1 (stereo unspecified) | 11 | -4 | -3 | 0 | -2
Cc1ccc(S(=O)(=O)c2nc(-c3ccco3)oc2SCC(N)=O)cc1 | 5 | 21* | -2 | 0 | 18
CC1(C(=O)Nc2ccc3ccccc3c2)CCC(=O)N1CCCn1ccnc1 (stereo unspecified) | · | 5 | · | · | 7
CCn1ncc(NC(=S)Nc2ccc(OC)c(OC)c2)c1C(N)=O | 1 | 22* | 7 | 4 | 16
CCC(=O)NC(c1ccc(C)cc1)c1cc([N+](=O)[O-])c2cccnc2c1O (stereo unspecified) | · | 0 | 25* | 13 | -6
O=C1c2cccc3cccc(c23)C(=O)C1(O)O | -4 | 54* | 3 | 63* | 2
Nc1c(C(=O)N2CCOCC2)cnn1Cc1ccccc1 | · | 1 | · | · | 0
Cc1c(CCO)c(=O)n2c([nH]c3ccccc32)c1C#N | 24 | 8 | -3 | -6 | -6
CCOC(=O)c1ccc(N2NC(=O)/C(=C/c3ccc(OC(=O)c4ccco4)c(OC)c3)C2=O)cc1 | 12 | 12 | -2 | 37* | -3
O=C(NCCN1CCCC1)c1ccccc1Cl | 5 | -3 | 3 | 2 | -7
Cc1cccc(CS(=O)(=O)c2ncc(Cl)c(C(=O)NCc3ccc4c(c3)OCO4)n2)c1 | 2 | 22* | -7 | -8 | 1
Cc1cccc(-c2n[nH]c(=S)n2/N=C/c2ccc(C)o2)c1 | 6 | 22* | 5 | 7 | -3
COC[C@H]1CCCN1c1cccc2c1S(=O)(=O)N1CC[C@H](C1)O2 | · | -4 | · | · | 1
COc1ccc(C(=O)c2ccc(OC)c(OC)c2)cc1OC | 5 | -2 | -5 | 1 | 8
CC(=O)OCC1=C(C(=O)O)N2C(=O)C(NC(=O)c3ccc(F)cc3)C2SC1 (stereo unspecified) | -10 | 24* | -2 | 1 | 1
CSc1nsc(SCC(=O)Nc2c(C)n(C)n(-c3ccccc3)c2=O)n1 | 6 | 22* | 0 | -4 | 2
COc1ccc2c(c1)N=CN1CCc3c([nH]c4ccccc34)C3=NCC[C@@]321 | · | 2 | · | · | 1
SMILES | Apaf-1 inh | PRMT1 inh | PAD4 FP inh | GSTO1 counter | TDP2 inh
O=C1C(Cl)=C(Nc2ccccc2O)C(=O)N1c1ccccc1 | 10 | 22* | -10 | 6 | -5
COCCOc1ccc(C(F)(F)F)cc1NC(=O)c1ccccc1 | -2 | 1 | 3 | -3 | 2
CC1(C)Cc2ccccc2/C(=C/C(=O)N2CCCCCC2)N1 | -5 | 22* | -8 | -1 | 5
O=C(CSC1=NS(=O)(=O)c2ccccc21)Nc1ccccc1 | -14 | 63* | 7 | 7 | 8
Cc1ccccc1NC(=O)Nc1ccc2c(c1)C(=O)N(C)[C@H]1CC[C@H](CC(=O)NCC3CC3)O[C@@H]1CO2 | · | -1 | · | · | -9
O=C1C(Cl)=C(N2CCOCC2)C(=O)N1c1cccc(C(F)(F)F)c1 | 13 | 22* | 8 | -15 | 18
O=C1Cc2ccccc2C(=O)N1 | · | -1 | · | · | 73*
CC(=O)Oc1cccc2c1C(=O)C1CC=CC(OC(C)=O)C1C2=O (stereo unspecified) | · | 56* | · | · | 18

Assay outcomes from PubChem BioAssay.
